TAAR1 agonist: human TAAR1 agonists, primary screen, Fluo-8 calcium fluorescence, CHO RD-HGA16 cells; Trace amine-associated receptor 1 (Homo sapiens), Q96RJ0; vehicle wells 0%, saturating PEA agonist 100%; activation, % at 3 µM; 360,000 compounds, 0.99% hits;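 active means activation above the mean activation of all test compounds in the run plus 3 SD, cut at about 38% in these data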
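Test system: RD-HGA16 (CHO) cells co-expressing Gα16 and hTAAR1 / Benchmarks: DMSO vehicle as 0%, PEA at EC100 as 100% / Repeats: no replicates (n 1) / Measure: % activation from peak over basal fluorescence ratio, DMSO-to-PEA scaled / Timing: 17-24 h plating, Fluo-8 75 min 37 °C, 30 min RT / Technique: kinetic Fluo-8 calcium fluorescence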
CHRM1 agonist: human M1 muscarinic receptor agonists, primary screen, Fluo-8 calcium fluorescence, CHO-K1 cells, HTS; Muscarinic acetylcholine receptor M1 (Homo sapiens), P11229; CHO-K1 hM1, agonist mode; 0% DMSO, 100% acetylcholine EC100; activation, % at 3 µM; 360,000 compounds, 0.33% hits; AID 588814, 2011;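 active means activation above the run's mean compound activation plus 3 SD, cut at about 16% in these data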;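 further: peak over basal fluorescence ratio within a 140 s kinetic read after compound addition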
Target sequence (P11229 whole entry, looked up): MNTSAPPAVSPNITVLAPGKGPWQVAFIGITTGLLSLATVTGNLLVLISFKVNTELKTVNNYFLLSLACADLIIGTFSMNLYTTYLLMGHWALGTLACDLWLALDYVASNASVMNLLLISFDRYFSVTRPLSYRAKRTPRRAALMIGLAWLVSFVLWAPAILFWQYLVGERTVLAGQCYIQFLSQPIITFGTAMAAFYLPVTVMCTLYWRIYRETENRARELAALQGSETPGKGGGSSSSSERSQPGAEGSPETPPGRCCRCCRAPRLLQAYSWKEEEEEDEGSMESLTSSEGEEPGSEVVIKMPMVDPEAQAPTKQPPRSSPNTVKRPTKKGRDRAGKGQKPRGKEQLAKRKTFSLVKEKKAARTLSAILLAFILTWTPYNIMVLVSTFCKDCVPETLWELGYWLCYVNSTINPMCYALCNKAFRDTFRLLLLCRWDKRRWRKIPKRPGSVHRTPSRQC
M1 PAM: human M1 muscarinic receptor positive allosteric modulators, primary screen, CHO-K1 cells, Fluo-8 calcium fluorescence, 1536-well | CHO-K1 hM1, ACh EC20; 0% = ACh EC20, 100% = maximal ACh | activation, % at 3 µM | 360,000 compounds, 0.088% hits; in the data active means activation above about 19%, passing the limit was not always enough
TAAR1 antagonist: human TAAR1 antagonists, primary screen, Fluo-8 calcium fluorescence, CHO RD-HGA16 cells. Trace amine-associated receptor 1 (Homo sapiens), Q96RJ0. antagonist. inhibition, % at 3 µM. 360,000 compounds, 1.5% hits. AID 624466, 2012;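 active means inhibition above a per-plate cutoff, the mean inhibition of test compounds on that plate plus 3 SD, cut at about 49% in these data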
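Assay system: RD-HGA16 CHO cells with stable hTAAR1 and Gα16 / Reagent: EC80 β-phenethylamine stimulus / Doses: 3 µM, single point / Timing: dye loading 75 min at 37 °C, then 30 min room temperature / Measured by: Fluo-8 intracellular calcium dye fluorescence, real-time kinetic reads / Controls: vehicle wells and EC80 agonist wells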
CHRM1 antagonist: human M1 muscarinic receptor antagonists, primary screen, CHO-K1 cells, Fluo-8 calcium fluorescence, 1536-well | inhibition, % at 3 µM | CHO-K1 hM1, ACh EC80 antagonist | 360,000 compounds, 1.3% hits | AID 588852, 2011;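 active means percent inhibition above its own plate's cutoff, namely the mean of that plate's compound wells plus 3 SD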;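 further: peak over basal fluorescence ratio during 140 s after agonist addition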
Each line names hits and unclear results; the compound was inactive in the other large screens. A selection: hits, their analogues and other compounds. The true share with any hit is near 3.4%.

Cc1ncc(CN2CCCC(C(=O)c3cccc(Cl)c3)C2)s1 (stereo not given)	none
COc1ccc(C(c2nnnn2-c2ccc3c(c2)OCCO3)N2CCC(n3c(=O)[nH]c4ccccc43)CC2)cc1 (stereo not given)	TAAR1 antagonist 58.9
C[N+](C)(C)c1ccccc1	CHRM1 agonist 39.2
COC1=CC(=O)OC(CCc2ccc3c(c2)OCO3)C1 (stereo not given)	none
Cc1ccc(NP(=O)(Oc2ccccc2F)Oc2ccccc2F)cc1C	none
CCC(c1nnnn1-c1ccc(OC)cc1)N1CCC(n2c(=O)[nH]c3ccccc32)CC1 (stereo not given)	none
COc1ccc(C(c2nnnn2Cc2ccccc2)N2CCC3(CC2)C(=O)NCN3c2ccccc2)cc1 (stereo not given)	none
O=C(NC1CCCCC1)N1Cc2ccc(Br)cc2-n2nncc2C1	none (no result: CHRM1 agonist, M1 PAM, CHRM1 antagonist)
COc1cc(C)c(CN2CC=C(c3ccc(F)cc3)CC2)cc1C	none
COc1cc(CN2CC=C(c3ccc(F)cc3)CC2)cc(OC)c1	CHRM1 antagonist 30.8
C#CCOC(=O)C1=CCCN(C)C1	CHRM1 agonist 106.0
CN1C2(C)c3ccccc3C1(c1ccccc1)c1ccccc12	none (no result: CHRM1 agonist, M1 PAM, CHRM1 antagonist)
CN(C)CC#CCn1c2ccccc2c2ccccc21	none
COC(=O)C1C(c2ccc(F)cc2)CC2CCC1N2C (stereo not given)	none (no result: CHRM1 agonist, M1 PAM, CHRM1 antagonist)
CCN1/C(=C\C=C\C2=[N+](CC)c3ccccc3C2(C)C)C(C)(C)c2ccccc21	CHRM1 agonist 387.8, CHRM1 antagonist 96.4 (no result: TAAR1 agonist, TAAR1 antagonist)
CSCCC(c1nnnn1-c1ccc2c(c1)OCCO2)N1CCC2(CC1)C(=O)NCN2c1ccccc1 (stereo not given)	TAAR1 antagonist 53.5
N#Cc1ccc2nc(-c3ccc(CN4CCC(n5c(=O)[nH]c6cc(Cl)ccc65)CC4)cc3)c(-c3ccccc3)nc2c1	none (no result: CHRM1 agonist, M1 PAM, CHRM1 antagonist)
CS(=O)(=O)N1Cc2cc(Br)ccc2-n2nncc2C1	none (no result: CHRM1 agonist, M1 PAM, CHRM1 antagonist)
O=C(NCCN1CCC2(CC1)C(=O)NCN2c1ccccc1)c1cc(C(F)(F)F)ccc1C(F)(F)F	none (no result: CHRM1 agonist, M1 PAM, CHRM1 antagonist)
Cc1cccc(NP(=O)(Oc2ccccc2F)Oc2ccccc2F)c1	TAAR1 antagonist 53.1
OC(CC#CCN1CCCCCC1)(c1ccccc1)C1CCCC1 (stereo not given)	CHRM1 antagonist 99.5
CCCCCCC(Cl)(Cn1ccnc1)c1ccccc1 (stereo not given)	CHRM1 antagonist 33.0
Cc1cccc(C)c1-n1nnnc1C(CCc1ccccc1)N1CCC(n2c(=O)[nH]c3ccccc32)CC1 (stereo not given)	none
CC1CCN(CC(=O)c2ccc3c(c2)OCCO3)CC1	none
CC1CCCN(CC(=O)c2ccc(Cl)c(Cl)c2)C1 (stereo not given)	TAAR1 agonist 41.8
O=C(c1ccc(Cl)cc1)C1CCCN(Cc2cccc3cccnc23)C1 (stereo not given)	CHRM1 antagonist 58.5
O=C(c1ccc(Cl)cc1)C1CCCN(Cc2ccc3nonc3c2)C1 (stereo not given)	CHRM1 antagonist 43.4
CN(C)CC#CCC(O)(c1ccccc1)C1CCCC1 (stereo not given)	CHRM1 antagonist 99.4
NC(Cc1ccc(Cl)cc1)c1csc(Nc2ccccn2)n1 (stereo not given)	TAAR1 agonist 43.9
NC(Cc1ccc(F)cc1)c1csc(Nc2ccccn2)n1 (stereo not given)	TAAR1 agonist 39.7
CCOC(=O)c1cccc(C2=C(CNC(C)=O)[C@H]3CC[C@@H](C2)N3Cc2ccccc2)c1	CHRM1 antagonist 31.1
O=c1[nH]c2ccccc2n1C1CCN(C(CCc2ccccc2)c2nnnn2-c2ccc3c(c2)OCCO3)CC1 (stereo not given)	TAAR1 antagonist 55.0
Nc1nc(N)c2cnnn2n1	none
COc1ccc(CN2CCCC(C(=O)c3ccc(Cl)cc3)C2)c(O)c1 (stereo not given)	none
CCOc1cccc(CNC2CN3CCC2CC3)c1 (stereo not given)	none
COc1ccc(-n2nnnc2C(CCSC)N2CCC(n3c(=O)[nH]c4ccccc43)CC2)cc1 (stereo not given)	TAAR1 antagonist 55.1
COc1cccc(CNC2CN3CCC2CC3)c1OC (stereo not given)	CHRM1 antagonist 73.1
Cc1cc(C)cc(-n2c(C)cc(/C=C3\C(=O)NC(=O)N(C)C3=O)c2C)c1	TAAR1 agonist 38.0
CC1(C(O)(C#CCN2CCCCC2)c2ccccc2)CCCC1 (stereo not given)	CHRM1 antagonist 100.0
O=C1NCN(c2ccccc2)C12CCN(C(c1ccccc1OC(F)(F)F)c1nnnn1-c1ccc3c(c1)OCCO3)CC2 (stereo not given)	none
COc1cccc(C(c2nnnn2Cc2ccccc2)N2CCC3(CC2)C(=O)NCN3c2ccccc2)c1OC (stereo not given)	TAAR1 antagonist 53.6
O=C(c1ccc(Cl)cc1)C1CCCN(Cc2cccc3ncccc23)C1 (stereo not given)	CHRM1 antagonist 51.3
O=C(c1ccc(Cl)cc1)C1CCCN(C2CCSCC2)C1 (stereo not given)	CHRM1 antagonist 60.6
O=c1[nH]c2cc(Cl)ccc2n1C1CCN(Cc2ccc(-c3nc4ccc(F)cc4nc3-c3ccccc3)cc2)CC1	none (no result: CHRM1 agonist, M1 PAM, CHRM1 antagonist)
NC(Cc1ccccc1)c1csc(Nc2ccccn2)n1 (stereo not given)	none
CCCC[N+]1(C)[C@@H]2CC(OC(=O)[C@H](CO)c3ccccc3)C[C@H]1[C@@H]1O[C@@H]12 (stereo not given in full)	CHRM1 antagonist 98.1
COc1ccc(CC(=O)C2C(=O)N(C)c3ccccc32)cc1OC (stereo not given)	none
Nc1c(Br)cc2c3c(cccc13)-c1ccccc1-2	none (no result: CHRM1 agonist, M1 PAM, CHRM1 antagonist)
CCOC(=O)c1cccc(C2=C(CNC(=O)c3cccnc3)[C@H]3CC[C@@H](C2)N3Cc2ccccc2)c1	none
O=C1c2ccccc2-n2nnc(-c3ccccc3)c2C2c3cc(Br)ccc3CCN12 (stereo not given)	none
COc1ccc(C(=O)C2CCCN(C3CSCCSC3)C2)cc1OC (stereo not given)	CHRM1 antagonist 97.2
CN1CCC2(CC1)N=C(c1ccc(F)cc1)C(=S)N2	CHRM1 antagonist 26.1
N#Cc1ccc(NC(=S)N2Cc3ccc(Br)cc3-n3nncc3C2)cc1	none (no result: CHRM1 agonist, M1 PAM, CHRM1 antagonist)
Brc1ccc2c(c1)C(OC1CN3CCC1CC3)c1ccccc1CS2 (stereo not given)	CHRM1 antagonist 100.5
COc1ccccc1OP(=O)(Nc1cccnc1)Oc1ccccc1OC	TAAR1 antagonist 59.7
